Source: ChEMBL document CHEMBL4000190, “Novel trifluoromethylated 9-amino-3,4-dihydroacridin-1(2H)-ones act as covalent poisons of human topoisomerase IIα” (Bioorg Med Chem Lett, 2017)
Calls of active or inactive are those of the source. The rule behind the calls is not given here.

Key:
[1] = target: DNA topoisomerase 2-alpha (Homo sapiens) (UniProt P11388); assay: (§1) Poison activity at recombinant human topoisomerase-2alpha expressed in Saccharomyces cerevisiae JEL1 harboring topoisomerase1 deletion mutant assessed as concentration required to triple the level of DNA cleavage complex relative to basal level using supercoiled pBR322 DNA as substrate measured after 6 mins by ethidium bromide staining based agarose gel electrophoresis
DNA topoisomerase 2-alpha (Homo sapiens), sequence (P11388 whole entry, the tested form may be a part): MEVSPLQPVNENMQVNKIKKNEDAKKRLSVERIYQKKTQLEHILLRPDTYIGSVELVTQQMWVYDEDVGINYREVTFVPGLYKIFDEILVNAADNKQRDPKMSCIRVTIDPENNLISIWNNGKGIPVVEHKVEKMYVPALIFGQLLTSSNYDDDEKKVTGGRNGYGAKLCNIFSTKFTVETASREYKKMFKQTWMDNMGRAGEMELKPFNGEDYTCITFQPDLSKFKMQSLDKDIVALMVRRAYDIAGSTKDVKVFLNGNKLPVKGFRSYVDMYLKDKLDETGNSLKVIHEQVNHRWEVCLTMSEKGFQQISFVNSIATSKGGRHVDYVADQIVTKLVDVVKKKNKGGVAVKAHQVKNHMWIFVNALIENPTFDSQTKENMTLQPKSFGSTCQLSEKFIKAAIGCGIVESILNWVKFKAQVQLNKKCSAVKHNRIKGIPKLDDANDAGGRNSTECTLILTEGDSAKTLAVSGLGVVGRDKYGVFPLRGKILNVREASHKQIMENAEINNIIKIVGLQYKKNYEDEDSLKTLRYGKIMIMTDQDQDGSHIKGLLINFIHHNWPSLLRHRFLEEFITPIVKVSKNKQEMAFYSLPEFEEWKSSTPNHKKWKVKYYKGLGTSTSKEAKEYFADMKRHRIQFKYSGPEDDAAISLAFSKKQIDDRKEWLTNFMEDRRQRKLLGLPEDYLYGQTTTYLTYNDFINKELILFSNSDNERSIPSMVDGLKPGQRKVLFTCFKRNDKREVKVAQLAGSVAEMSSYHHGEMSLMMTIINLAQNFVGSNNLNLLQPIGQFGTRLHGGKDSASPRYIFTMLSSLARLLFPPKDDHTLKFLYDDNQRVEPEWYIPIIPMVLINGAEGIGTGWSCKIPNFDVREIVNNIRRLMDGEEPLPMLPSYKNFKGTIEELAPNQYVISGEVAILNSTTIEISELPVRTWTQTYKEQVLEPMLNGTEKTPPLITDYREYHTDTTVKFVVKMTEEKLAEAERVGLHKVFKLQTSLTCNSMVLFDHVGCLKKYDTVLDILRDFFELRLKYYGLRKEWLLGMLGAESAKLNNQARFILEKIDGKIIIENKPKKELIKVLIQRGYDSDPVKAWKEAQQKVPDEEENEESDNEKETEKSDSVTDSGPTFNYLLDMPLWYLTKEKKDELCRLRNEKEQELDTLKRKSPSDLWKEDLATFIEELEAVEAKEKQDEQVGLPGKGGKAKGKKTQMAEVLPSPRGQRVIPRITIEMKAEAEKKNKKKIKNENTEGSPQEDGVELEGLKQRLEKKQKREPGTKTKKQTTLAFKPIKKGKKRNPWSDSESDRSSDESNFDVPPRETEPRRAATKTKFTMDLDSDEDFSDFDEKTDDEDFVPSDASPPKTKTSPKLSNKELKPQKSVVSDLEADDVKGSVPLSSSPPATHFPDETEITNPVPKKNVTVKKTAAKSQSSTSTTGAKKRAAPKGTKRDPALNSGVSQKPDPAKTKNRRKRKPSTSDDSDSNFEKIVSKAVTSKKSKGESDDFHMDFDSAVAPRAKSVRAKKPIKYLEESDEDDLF
Summary of the method: (§2)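 Enhancement of topoisomerase IIα-mediated double-stranded cleavage of negatively supercoiled DNA, measured over a compound concentration range. Cleavage is expressed relative to the baseline of enzyme without compound.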

[2] = target: DNA topoisomerase 2-alpha (Homo sapiens) (UniProt P11388); assay: Inhibition of recombinant human topoisomerase-2alpha mediated DNA ligation expressed in Saccharomyces cerevisiae JEL1 harboring topoisomerase1 deletion mutant at 1 mM measured after 6 mins by ethidium bromide staining based agarose gel electrophoresis
Summary of the method: (§3)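 Topoisomerase IIα-mediated DNA ligation measured with or without 1 mM compound; controls at 50 µM. Mean ± standard deviation of at least three independent experiments.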

Bos taurus = species: Bos taurus; assay: Activity at calf thymus DNA topoisomerase-1 assessed as DNA intercalation by measuring band shift at 1 mM using pBR322 DNA as substrate measured after 15 mins by ethidium bromide staining based agarose gel electrophoresis relative to control
Summary of the method: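 Topoisomerase I relaxation of negatively supercoiled DNA in the presence of compound. Intercalation is read as a shift of topoisomer bands toward the supercoiled position. Controls are DNA alone and DNA plus topoisomerase I without compound. Gel representative of three independent experiments.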

[3] = target: DNA topoisomerase 2-alpha (Homo sapiens) (UniProt P11388); assay: as §1, with “increase in double stranded” for “concentration required to triple the level of”, “at 1 mM” for “complex relative to basal level”, “substrate in presence of reducing agent DTT” for “substrate”
Summary of the method: (§4)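 Topoisomerase IIα DNA cleavage with 1 mM compound, run without and with 0.5 mM DTT. Controls are no-compound and 50 µM reactions. Mean ± standard deviation of at least three independent experiments.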

[4] = target: DNA topoisomerase 2-alpha (Homo sapiens) (UniProt P11388); assay: Poison activity at recombinant human topoisomerase-2alpha catalytic domain (431 to 1193 residues) assessed as increase in double stranded DNA cleavage at 1 mM using supercoiled pBR322 DNA as substrate measured after 6 mins by ethidium bromide staining based agarose gel electrophoresis
Summary of the method: (§5)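 Double-stranded DNA cleavage by full-length topoisomerase IIα and by the catalytic core (lacking N- and C-terminal domains), run in parallel. Compounds at 1 mM; controls at 50 µM; a no-compound baseline is included. Mean ± SD of ≥3 independent experiments.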

[5] = target: DNA topoisomerase 2-alpha (Homo sapiens) (UniProt P11388); assay: (§6) Poison activity at recombinant human topoisomerase-2alpha expressed in Saccharomyces cerevisiae JEL1 harboring topoisomerase1 deletion mutant assessed as increase in double stranded DNA cleavage at 1 mM using supercoiled pBR322 DNA as substrate preincubated for 1 to 5 mins followed by substrate addition measured after 6 mins by ethidium bromide staining based agarose gel electrophoresis
Summary of the method: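 Topoisomerase IIα was preincubated with 1 mM compound for 1–5 min, then the cleavage reaction was started by adding DNA. Cleavage was followed against preincubation time.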

[6] = target: DNA topoisomerase 2-alpha (Homo sapiens) (UniProt P11388); assay: as §6, with “up to 1000 uM” for “at 1 mM”, “substrate” for “substrate preincubated for 1 to 5 mins followed by substrate addition”, “electrophoresis relative to control” for “electrophoresis”; summary of the method: as §2
[7] = target: DNA topoisomerase 2-alpha (Homo sapiens) (UniProt P11388); assay: Poison activity at recombinant human topoisomerase-2alpha expressed in Saccharomyces cerevisiae JEL1 harboring topoisomerase1 deletion mutant assessed as double stranded DNA cleavage using supercoiled pBR322 DNA as substrate at 1000 uM measured after 6 mins by ethidium bromide staining based agarose gel electrophoresis relative to control; summary of the method: as §2
[8] = target: DNA topoisomerase 2-alpha (Homo sapiens) (UniProt P11388); assay: Inhibition of recombinant human topoisomerase-2alpha mediated DNA ligation expressed in Saccharomyces cerevisiae JEL1 harboring topoisomerase1 deletion mutant at 50 uM measured after 6 mins by ethidium bromide staining based agarose gel electrophoresis; summary of the method: as §3
[9] = target: DNA topoisomerase 2-alpha (Homo sapiens) (UniProt P11388); assay: Poison activity at recombinant human topoisomerase-2alpha expressed in Saccharomyces cerevisiae JEL1 harboring topoisomerase1 deletion mutant assessed as increase in double stranded DNA cleavage at 50 uM using supercoiled pBR322 DNA as substrate in presence of reducing agent DTT measured after 6 mins by ethidium bromide staining based agarose gel electrophoresis; summary of the method: as §4
[10] = target: DNA topoisomerase 2-alpha (Homo sapiens) (UniProt P11388); assay: Poison activity at recombinant human topoisomerase-2alpha catalytic domain (431 to 1193 residues) assessed as increase in double stranded DNA cleavage at 50 uM using supercoiled pBR322 DNA as substrate measured after 6 mins by ethidium bromide staining based agarose gel electrophoresis; summary of the method: as §5

SMILES | Activity [1] [µM] | inhibition [2] | Activity (Bos taurus) | Activity [3] | Activity [4] | Activity [5] | fold change (FC) [6] | Activity [7] [%] | inhibition [8] | Activity [9] | Activity [10]
Nc1c2c(nc3ccc([N+](=O)[O-])cc13)CC(C(F)(F)F)CC2=O (stereo not given) | > 1000 | inactive | Active | – | – | – | – | – | – | – | –
Cc1ccc2c(N)c3c(nc2c1)CC(C(F)(F)F)CC3=O (stereo not given) | 800 | inactive | Active | inactive | inactive | Active | – | – | – | – | –
Nc1c2c(nc3ccc(F)cc13)CC(C(F)(F)F)CC2=O (stereo not given) | 520 | inactive | Active | inactive | inactive | – | 5.5 to 8.5 | < 35 | – | – | –
Nc1c2c(nc3ccccc13)CC(C(F)(F)F)CC2=O (stereo not given) | 155 | inactive | Active | inactive | inactive | Active | 5.5 to 8.5 | – | – | – | –
c1ccc2nc3ccccc3cc2c1 | > 1000 | – | – | – | – | – | – | – | – | – | –
Nc1c2c(nc3ccc(Br)cc13)CC(C(F)(F)F)CC2=O (stereo not given) | 90 | inactive | Active | inactive | inactive | Active | 5.5 to 8.5 | < 35 | – | – | –
O=C1CC(C(F)(F)F)Cc2nc3ccccc3cc21 (stereo not given) | > 1000 | inactive | Active | – | – | – | 5.5 to 8.5 | – | – | – | –
COc1cc([C@@H]2c3cc4c(cc3[C@@H](O[C@@H]3O[C@@H]5CO[C@@H](C)O[C@H]5[C@H](O)[C@H]3O)[C@H]3COC(=O)[C@H]23)OCO4)cc(OC)c1O | 32 | – | – | – | – | – | – | – | Active | – | –
COc1cc(NS(C)(=O)=O)ccc1Nc1c2ccccc2nc2ccccc12 | 8.5 | – | – | – | – | – | – | – | Active | Active | Active
Nc1c2c(nc3ccc(Cl)cc13)CC(C(F)(F)F)CC2=O (stereo not given) | 85 | inactive | Active | inactive | inactive | Active | 5.5 to 8.5 | < 35 | – | – | –
